The nature of data set [1]: folding enthalpy; higher = less favourable; fluorescence melt of hairpins on a sequencing array, two-state fit. The settings on record: sodium 0.088 M. The method, boiled down: (§1)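 Two-state fits, bootstrapped, provided melting temperature and folding enthalpy from Cy3 fluorescence normalised to pre-quench Cy3 and to control constructs. Library hairpins with annealed Cy3 and quencher oligos were imaged on a sequenced MiSeq flow cell in 50 mM Na-HEPES pH 8.0, 25 mM NaCl, at 2.5 °C intervals up to 60 °C. Four replicates were combined with inverse-variance weighting. A 9.35 °C upward shift was applied to fitted temperatures to match UV melts.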

The nature of data set [2]: melting temperature; fluorescence melt of hairpins on a sequencing array, two-state fit, raised by 9.35 °C to match UV melts. Conditions: sodium 0.088 M. The method, boiled down:
as §1

For the sequence GTCAGCGAAAGCTTCGAC ((((((....)))..))), the folding enthalpy in data set [1] is -12 kcal/mol. For the same sequence, the Tm in data set [2] worked out at 32.3 °C.

Consider GTCAGCGGAAACGCCGAC (((.(((....))).))), for which, in data set [1], the folding enthalpy is -26.9 kcal/mol. The Tm in data set [2] came out at 49.2 °C.

For GTCAGCGGAAACGTTGGC (.((.((....)).)).), the folding enthalpy in data set [1] is -26 kcal/mol. For the same sequence, the Tm in data set [2] came to 42.2 °C.

With GTCAGGACGAAAGTCGAC (((..(((....)))))), the folding enthalpy in data set [1] is -18.7 kcal/mol. In addition, the Tm in data set [2] was 41.3 °C.

As to GTCAGGGAAACCTGAC ((((((....)))))), the folding enthalpy in data set [1] is -32.5 kcal/mol. Further, the Tm in data set [2] was 61.6 °C.

As for GTCAGGGGAAACCCTGGC (.(((((....))))).), in data set [1], the folding enthalpy was -27.7 kcal/mol. Moreover, the Tm in data set [2] came out at 53.6 °C.

With GTCAGGGGAAACTCTGGC (.(((.(....).))).), the folding enthalpy in data set [1] was -24.5 kcal/mol. For the same sequence, the Tm in data set [2] came out at 36.4 °C.

Turning to GTCAGTGGAAACACTGAC (((((((....))))))), the folding enthalpy in data set [1] is -47.6 kcal/mol. Moreover, the Tm in data set [2] turned out to be 64.5 °C.

Turning to GTCAGTGGAAACATTGAC ((((.((....)).)))), in data set [1], the folding enthalpy is -29.2 kcal/mol. In addition, the Tm in data set [2] was 45.3 °C.

In the case of GTCAGTGGAAACGCTGAC (((((.(....).))))), the folding enthalpy in data set [1] was -40.5 kcal/mol. Moreover, the Tm in data set [2] stood at 54.2 °C.

GTCATAACGAAAGTTGAC (((..(((....)))))): the folding enthalpy in data set [1] is -24.4 kcal/mol. The Tm in data set [2] worked out at 37.2 °C.

Regarding GTCATACGAAAGTACGAC (((.(((....))).))), the folding enthalpy in data set [1] is -28.7 kcal/mol. The Tm in data set [2] was 42.9 °C.

As for GTCATATCGAAAGATGAC (((..(((....)))))), the folding enthalpy in data set [1] was -26.1 kcal/mol. In addition, the Tm in data set [2] amounted to 37.1 °C.

For GTCATCCGAAAGGAAGAC (((.(((....))).))), the folding enthalpy in data set [1] is -29.9 kcal/mol. Moreover, the Tm in data set [2] worked out at 49.3 °C.

For GTCATCGAAAGATTAGAC ((((((....)))..))), the folding enthalpy in data set [1] was -14 kcal/mol. Further, in data set [2], the Tm was determined as 32.2 °C.

As to GTCATCGGAAACGACGAC (((.(((....))).))), the folding enthalpy in data set [1] is -29.7 kcal/mol. The Tm in data set [2] was found to be 43.2 °C.

Regarding GTCATCGGAAACGATGAC (((((((....))))))), the folding enthalpy in data set [1] is -40 kcal/mol. Further, in data set [2], the Tm was 67.8 °C.

In the case of GTCATGGGAAACCACGAC (((.(((....))).))), the folding enthalpy in data set [1] was -31.9 kcal/mol. In addition, in data set [2], the Tm worked out at 39.9 °C.

Take GTCATGGGAAACCATGGC (.(((((....))))).): the folding enthalpy in data set [1] is -24.1 kcal/mol. In data set [2], the Tm stood at 53.2 °C.

Consider GTCATGGGAAACCGTGAC ((((.((....)).)))), for which, in data set [1], the folding enthalpy was -42.3 kcal/mol. The Tm in data set [2] came to 52.9 °C.

GTCATGGGAAACTGTGAC ((((..(....)..)))): the folding enthalpy in data set [1] is -32.9 kcal/mol. In data set [2], the Tm turned out to be 39.1 °C.

Consider GTCATTCCGAAAGGAGAC (((..(((....)))))), for which, in data set [1], the folding enthalpy is -10.2 kcal/mol. Further, the Tm in data set [2] came to 29.2 °C.

As to GTCATTGAAAAATGAC ((((((....)))))), the folding enthalpy in data set [1] was -38.6 kcal/mol. Further, the Tm in data set [2] came out at 51.9 °C.

GTCATTGGAAACGATGAC (((((.(....).))))): in data set [1], the folding enthalpy is -41.1 kcal/mol. The Tm in data set [2] was 46.7 °C.

Take GTCCAACCGAAAGGTGAC (((..(((....)))))): the folding enthalpy in data set [1] is -16.3 kcal/mol. Besides, the Tm in data set [2] was found to be 37.2 °C.

As to GTCCAACGAAAGTTAGAC (((.(((....))).))), the folding enthalpy in data set [1] is -29.6 kcal/mol. In data set [2], the Tm was found to be 38.5 °C.

Regarding GTCCACCGAAAGGTAGAC (((.(((....))).))), the folding enthalpy in data set [1] is -26.4 kcal/mol. Further, in data set [2], the Tm worked out at 47.4 °C.

Take GTCCACCGAAAGGTGAC (((.(((....)))))): in data set [1], the folding enthalpy was -12.5 kcal/mol. Moreover, the Tm in data set [2] was determined as 46.1 °C.

Turning to GTCCACGAAAGTGCAGAC ((((((....)))..))), the folding enthalpy in data set [1] is -16.5 kcal/mol. The Tm in data set [2] amounted to 36.2 °C.

As for GTCCACGAAAGTGCGAC ((((((....))).))), the folding enthalpy in data set [1] was -22.8 kcal/mol. The Tm in data set [2] turned out to be 50.9 °C.

On to GTCCACGAAAGTGCGGAC ((((((....)))..))), for which the folding enthalpy in data set [1] is -17.4 kcal/mol. In addition, the Tm in data set [2] was 45 °C.

With GTCCACGAAAGTGTGAC ((((((....))).))), the folding enthalpy in data set [1] is -22.4 kcal/mol. Besides, the Tm in data set [2] worked out at 50.4 °C.

On to GTCCACGGAAACGTAGAC (((.(((....))).))), for which the folding enthalpy in data set [1] is -26.6 kcal/mol. Also, the Tm in data set [2] was determined as 41 °C.

On to GTCCACGGAAACGTGAAC ((.((((....)))).)), for which the folding enthalpy in data set [1] is -18.1 kcal/mol. For the same sequence, in data set [2], the Tm is 45.5 °C.

Consider GTCCAGACGAAAGTCGAC (((..(((....)))))), for which the folding enthalpy in data set [1] was -11.1 kcal/mol. Besides, the Tm in data set [2] turned out to be 36.9 °C.

Turning to GTCCAGGCGAAAGCCGAC (((..(((....)))))), the folding enthalpy in data set [1] is -9.61 kcal/mol. For the same sequence, in data set [2], the Tm is 37 °C.

As for GTCCAGTCGAAAGACGAC (((..(((....)))))), the folding enthalpy in data set [1] was -15 kcal/mol. Also, the Tm in data set [2] turned out to be 34.8 °C.

Values taken from the array DNA melting data of Ke et al. (doi:10.1101/2024.01.08.574731).
